According to publication PMC7004075 (Clinical Pharmacology in Drug Development, 2019):

Experiments:
[1] = system: endogenous glucose production, nonhepatic glucose uptake; conditions: peripheral administration at 1.8 pmol/kg/min, preclinical; cited from earlier work
[2] = system: plasma glucose in patients with T2DM; test: Plasma glucose pharmacodynamics, Cohort 2; format: in vivo, human
In short: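 Dosing was before each of 2 ADA meals set 4, 5 or 6 h apart and eaten within 30 min. Blood was taken predose and 10–180 min postdose. Baseline-adjusted glucose AUC0‑180min and Cmin were analysed by a mixed-effects model (sequence, period, treatment; patient-within-sequence random).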

[3] = Plasma insulin tregopil pharmacokinetics, Cohort 2; format: in vivo, human; conditions: for plasma insulin tregopil Cmax, mean ± SD / plasma insulin tregopil AUC0-180min, mean ± SD: 30 mg oral
[4] = system: plasma glucose in patients with T2DM; test: Plasma glucose pharmacodynamics, Cohort 1; format: in vivo, human
patients with T2DM = test: Safety and tolerability; format: in vivo, human; conditions: for overall safety and tolerability: patients with T2DM, different dosing conditions
[5] = Cohort 2, 5-hour between-meal interval, afternoon dose
[6] = Cohort 2, 5-hour between-meal interval, morning dose

Substance: human insulin: human insulin infused into portal vein or peripherally in preclinical studies
- increase in plasma insulin levels in the peripheral artery [1]: 2 fold

Substance: insulin tregopil: PEGylated recombinant human insulin with a single methoxy-triethylene-glycol-propionyl unit on the Lys-β29-amino group; oral tablets
- intrasubject variability for the baseline-adjusted PD response Cmin ([2]; Cohort 2, insulin tregopil groups (placebo 9.16%)): 11.61%
- intrasubject variability for the baseline-adjusted PD response AUC0-180mins ([2]; Cohort 2, insulin tregopil groups (placebo 9.17%)): 8.41%
- intersubject variability of plasma insulin tregopil AUC0-180mins ([3]; Cohort 2): 144.0%
- intersubject variability of plasma insulin tregopil Cmax ([3]; Cohort 2): 124.7%
- intrasubject variability of plasma insulin tregopil Cmax ([3]; Cohort 2): 64.7%
- plasma insulin tregopil Cmax, mean ± SD ([3]; Cohort 2, 4-hour between-meal interval, afternoon dose): 6760 ± 7680 µg/mL
- plasma insulin tregopil Cmax, mean ± SD ([3]; Cohort 2, 4-hour between-meal interval, morning dose): 11330 ± 9870 µg/mL
- plasma insulin tregopil AUC0-180min, mean ± SD [3, 5]: 209.27 ± 186.61 mg·min/mL
- plasma insulin tregopil Cmax, mean ± SD [3, 5]: 7139 ± 5691 µg/mL
- plasma insulin tregopil AUC0-180min, mean ± SD [3, 6]: 320.60 ± 196.340 mg·min/mL
- plasma insulin tregopil Cmax, mean ± SD [3, 6]: 10140 ± 5310 µg/mL
- plasma insulin tregopil Cmax, mean ± SD ([3]; Cohort 2, 6-hour between-meal interval, morning dose (first value)): 11320 ± 8730 µg/mL
- 2-hour postprandial glucose (PPG), higher than the premeal levels ([4]; Cohort 1, 10 minute premeal group (placebo 55%)): 36%
- 2-hour postprandial glucose (PPG), higher than the premeal levels ([4]; Cohort 1, 20 minute premeal group (placebo 55%)): 55%
- 2-hour postprandial glucose (PPG), higher than the premeal levels ([4]; Cohort 1, 30 minute premeal group (placebo 55%)): 77%
- duration of glucose-lowering action ([4]; oral, patients with T2DM): approximately 2 hours
- events of hypoglycemia (patients with T2DM; Cohort 1): 4 events
- events of hypoglycemia (patients with T2DM; Cohort 1, 30 minute premeal dosing time group): 3 events
- events of hypoglycemia (patients with T2DM; Cohort 2, all in the afternoon): 5 events
- events of hypoglycemia (patients with T2DM; all cohorts): 43 events
- hypoglycemic events mild in severity (patients with T2DM; all cohorts): 83.7%
- patient discontinuations from the study due to AEs (patients with T2DM; all cohorts): no patient discontinuations
- duration of hypoglycemic symptoms (patients with T2DM; generally): approximately 30 minutes
- overall safety and tolerability (patients with T2DM): safe and well tolerated
- overall safety and tolerability (patients with T2DM; listed as Insulin tregopil): well tolerated
